This note sets out measurements from publication PMC10249145 (Cardiovascular & hematological agents in medicinal chemistry, 2023).

pIC50: −log10 of the molar value.

What is called pIC50 is the IC50 on a negative log10 scale, so that one unit is a factor of ten.

Assay [1] has as its target T1, human FXIIa (Homo sapiens, UniProt P00748).
T1 sequence (P00748 20-615): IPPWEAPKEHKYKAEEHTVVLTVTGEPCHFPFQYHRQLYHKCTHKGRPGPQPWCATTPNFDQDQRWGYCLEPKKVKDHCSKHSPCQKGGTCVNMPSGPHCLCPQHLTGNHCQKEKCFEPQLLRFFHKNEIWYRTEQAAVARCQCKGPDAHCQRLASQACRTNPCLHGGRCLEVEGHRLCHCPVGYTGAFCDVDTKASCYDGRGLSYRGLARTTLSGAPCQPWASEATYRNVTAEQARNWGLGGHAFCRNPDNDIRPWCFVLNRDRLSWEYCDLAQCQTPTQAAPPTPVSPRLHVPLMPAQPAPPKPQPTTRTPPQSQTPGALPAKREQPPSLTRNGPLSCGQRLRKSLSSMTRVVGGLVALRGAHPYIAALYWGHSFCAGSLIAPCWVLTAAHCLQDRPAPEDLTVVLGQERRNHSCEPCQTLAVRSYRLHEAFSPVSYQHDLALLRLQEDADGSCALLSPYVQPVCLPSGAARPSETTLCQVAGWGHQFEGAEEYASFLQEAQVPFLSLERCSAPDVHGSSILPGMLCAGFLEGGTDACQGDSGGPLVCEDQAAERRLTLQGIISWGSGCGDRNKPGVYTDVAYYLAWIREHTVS
Put plainly: Inhibition of FXIIa-mediated activation of FXI to FXIa. Type of assay: biochemical. The essentials: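 Zymogen FXI (4 μM as added), human FXIIa (200 nM as added) and test compound (1000–0.32 μM as added) were combined in Tris-HCl pH 7.4 at 37 °C. After 5 min, S-2366 (stock 6.9 mM) was added. The FXIa generated was measured as the initial A405 rate. A logistic fit of relative residual activity gave IC50 and efficacy.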

The target of the next assay is T2, bovine trypsin (Bos taurus, UniProt P00760).
T2 sequence (P00760 24-246): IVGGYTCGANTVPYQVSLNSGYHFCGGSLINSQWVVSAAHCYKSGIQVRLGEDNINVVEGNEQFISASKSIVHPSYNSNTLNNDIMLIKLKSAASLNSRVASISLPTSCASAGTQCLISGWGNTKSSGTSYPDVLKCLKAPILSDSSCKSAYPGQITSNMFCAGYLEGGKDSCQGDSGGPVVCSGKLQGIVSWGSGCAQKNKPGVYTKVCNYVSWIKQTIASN
Put plainly: Inhibition of trypsin, chromogenic substrate hydrolysis assay. The assay is classed as biochemical. The method, boiled down: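 Bovine trypsin at 500 ng/mL with S-2222 at 650 μM in-well (substrate level from KM), in pH 7.4 Tris-HCl containing NaCl, CaCl2, PEG8000 and Tween80. Residual activity was measured at several test compound concentrations, with logistic fitting for IC50 where inhibition was concentration-dependent.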

Assay [2] addresses T3, FVIIa/tissue factor (Homo sapiens, UniProt P08709).
T3 sequence (P08709 61-466): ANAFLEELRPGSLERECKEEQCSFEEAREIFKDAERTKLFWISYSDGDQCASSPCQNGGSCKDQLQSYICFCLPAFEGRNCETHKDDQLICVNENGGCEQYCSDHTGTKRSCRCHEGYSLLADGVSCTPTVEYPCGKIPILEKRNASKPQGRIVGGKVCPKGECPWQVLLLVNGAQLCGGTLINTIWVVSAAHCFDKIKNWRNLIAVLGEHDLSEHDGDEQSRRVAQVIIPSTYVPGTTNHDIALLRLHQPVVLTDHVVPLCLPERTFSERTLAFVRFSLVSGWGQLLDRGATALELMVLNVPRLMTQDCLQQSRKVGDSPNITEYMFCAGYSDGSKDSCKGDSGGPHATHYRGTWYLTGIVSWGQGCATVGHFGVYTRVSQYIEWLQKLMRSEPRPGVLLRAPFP
Put plainly: Inhibition of FVIIa/tissue factor, chromogenic substrate hydrolysis assay. Type of assay: biochemical. The method, boiled down:
(§1)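 FVIIa/tissue factor: enzyme about 8 nM with Spectrozyme VIIa at 1000 μM in-well, chosen from KM. Buffer was pH 7.4 Tris-HCl with NaCl, 2.5 mM CaCl2, 0.1% PEG8000 and 0.02% Tween80. Residual chromogenic activity was measured at several test compound concentrations, and a logistic fit gave IC50 where inhibition was concentration-dependent.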

In assay [3] the test system is FVIIa/tissue factor. The description is as above. The assay is classed as biochemical, human. The settings on record: ratio of IC50 values. The method, boiled down:
as §1

A further assay has as its system human plasma. The experiment in a line: Prothrombin time. The assay is classed as biochemical. The settings on record: normal human plasma; highest concentration tested about 980 μM. The method, boiled down:
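Thromboplastin-D was reconstituted in distilled water and warmed to 37 °C. Citrated pooled normal human plasma was incubated with test compound (solutions of 0–983 μM as added) for 30 s at 37 °C. Clotting was started by adding the prewarmed thromboplastin-D and the clotting time was read on a fibrometer. The concentration giving a 1.5-fold increase in PT was derived. Values are means of three experiments.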

Assay [4] concerns the target T1, human FXIIa. The experiment in a line: Direct inhibition of human FXIIa, chromogenic substrate hydrolysis assay. Type of assay: biochemical. As to conditions: human FXIIa, pH 7.4, 37 °C; ± 1 S.E. The method, boiled down: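 Human FXIIa (stock 200 nM) was preincubated for 5 min with test compound or vehicle in Tris-HCl pH 7.4 with NaCl, 2.5 mM CaCl2, 0.1% PEG8000 and 0.02% Tween80 at 37 °C. Spectrozyme FXIIa (stock 5 mM) was then added. Twelve in-well concentrations (500–0.0025 μM) were tested. Residual activity was taken from the initial A405 rate, and a logistic fit gave IC50, efficacy and Hill slope (±1 S.E.).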

`COC(=O)c1nc(N)n(C(=O)c2ccc(C(C)(C)C)cc2)n1` [Inhibitor 1, Methyl 5-amino-1-(4-(tert-butyl)benzoyl)-1H-1,2,4-triazole-3-carboxylate]: the results for the pIC50 against human FXIIa [1], at bovine trypsin and at FVIIa/tissue factor [2] were ~5.70, < 3.00 and < 3.00, respectively. The “efficacy of FXIIa inhibition using the macromolecule substrate FXI” value at human FXIIa [1] (residual FXIa activity by S-2366, pH 7.4, 37 °C) was ~ 41%. The “selectivity to FXIIa over trypsin” value at bovine trypsin (ratio of IC50 values) is “at least 4545 fold”. Further, the “selectivity to FXIIa over FVIIa/TF” value in the assay on FVIIa/tissue factor [3] is listed as “at least 4545 fold”. For the same molecule, the “PT (EC×1.5), concentration required to increase PT by 1.5-fold” value in the assay on human plasma was “not significantly affected”. For the same molecule, the “HS (Hill slope)” value at human FXIIa [4] worked out at 1.7 ± 0.4.
